Compound activity from PubChem.
Rows were chosen to be rich in hits. Some 0.81% of all compounds tested hit in one or more screens of this group.
sdo1 growth: restores growth of sdo1-depleted yeast; S. cerevisiae sdo1-depleted JHY4D growth rescue, OD600 30 h; hits give high values; pdr5 snq2 efflux-pump mutant strain; z-score at 10 µM; 140,000 compounds, 0.21% hits;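 active means z-score above 3 at both the 24 hr and the 30 hr optical density reads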
zVAD death inh: blocks zVAD induced death of L929 cells. L929 zVAD necroptosis rescue, ATP luminescence, 24 h; with zVAD 60 µM. 220,000 compounds, 0.38% hits. viability rescue, % at 10 µM;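 active means activation, scaled between plate controls, above about 75%, limit read from the data; inactive means activation under that limit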
TNF necrop inh: inhibitors of TNF-alpha induced necroptosis in Jurkat FADD-/- cells; 220,000 compounds, 0.068% hits; Jurkat FADD-/- TNF necroptosis rescue, ATP luminescence, 24 h; 0 = TNF only, 100 = no-TNF cells; activation (protection from cell death), % at 10 µM;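 active means activation, meaning protection from cell death, of at least 50% relative to plate controls; inactive means activation below 50%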;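 further: necroptosis triggered by 40 ng/mL TNF-alpha added together with compound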
TNAP inh hi DEA: TNAP (human) inhibition, high acceptor; AID 1135; 200,000 compounds, 0.03% hits; inhibition, % at 20 µM; purified TNAP, CDP-star luminescence, 1 M DEA; P05186;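 active means over 50% inhibition of tissue-nonspecific alkaline phosphatase at 20 µM in the single-dose screen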
Target sequence (P05186 whole entry, looked up): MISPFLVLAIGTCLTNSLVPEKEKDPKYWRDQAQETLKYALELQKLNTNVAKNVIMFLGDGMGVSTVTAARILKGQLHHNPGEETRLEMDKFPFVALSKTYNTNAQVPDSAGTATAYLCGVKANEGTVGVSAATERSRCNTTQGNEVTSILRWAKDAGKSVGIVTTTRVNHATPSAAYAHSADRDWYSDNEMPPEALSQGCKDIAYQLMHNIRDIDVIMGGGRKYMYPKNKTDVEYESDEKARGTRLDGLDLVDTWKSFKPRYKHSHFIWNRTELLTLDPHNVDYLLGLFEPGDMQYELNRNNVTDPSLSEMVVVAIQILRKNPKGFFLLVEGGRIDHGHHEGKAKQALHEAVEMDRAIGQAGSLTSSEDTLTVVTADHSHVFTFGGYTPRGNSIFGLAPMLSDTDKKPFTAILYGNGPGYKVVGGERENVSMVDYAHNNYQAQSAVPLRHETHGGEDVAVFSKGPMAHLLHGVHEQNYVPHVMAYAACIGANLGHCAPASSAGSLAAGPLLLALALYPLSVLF
TNAP act hiacc: increases human TNAP activity under high phosphate acceptor concentration | P05186 | purified TNAP, CDP-star luminescence, 1 M DEA, 30 min; hits give high values; 0 = EDTA background, 1 = DMSO-only activity | activation factor at 20 µM | 200,000 tested, under 10 active | AID 1136;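 active means activation factor at least 2 at 20 µM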
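Control set: EDTA negative control, DMSO positive control / Assay system: human TNAP / Quantity: TNAP 1/800 final / Evaluation: TNAP activation factor scaled between EDTA and DMSO control wells / Measured by: luminescent substrate turnover signal / Compound dosing: one dose, 20 µM / Times: 30 min enzyme reaction at room temperature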
TNAP inh noacc: blocks human TNAP activity with no phosphate acceptor present | inhibition, % at 20 µM | purified TNAP, CDP-star luminescence, 30 min | 200,000 compounds, 0.26% hits;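 active means tissue-nonspecific alkaline phosphatase inhibition above about 50% at 20 µM in the single-dose screen, limit read from the data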
zVAD death conf: confirmed blocker of zVAD induced death in L929 cells | activation (protection from necroptosis), % at 10 µM | AID 463117 | shares compounds with zVAD death inh | 760 compounds, 16% hits | L929 zVAD-induced necroptosis rescue, ATP luminescence, 24 h;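 active means mean protection from necroptosis of at least 50% over duplicate tests; inactive means mean protection below 50%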
Hits are given with their value; – = inactive; · = no result given.

SMILES | sdo1 growth | zVAD death inh | TNF necrop inh | TNAP inh hi DEA | TNAP act hiacc | TNAP inh noacc | zVAD death conf
Clc1cc2c(nn1)Nc1ccccc1S2 | · | – | – | · | · | · | ·
CC(=O)Nc1ccc(Nc2ncc([N+](=O)[O-])c(Nc3ccc(NC(C)=O)cc3)n2)cc1 | – | 90 | – | – | – | – | –
COc1cc(/C=N/Nc2ccc(C(F)(F)F)cn2)cc(OC)c1O | · | 81 | – | – | – | – | 75
Cc1ccc(NC(=O)Nc2cnccn2)cc1Cl | · | 80 | – | – | – | – | –
COc1ccc(-n2c(SCC3OCCO3)nc3c(sc(=S)n3-c3ccccc3)c2=O)cc1OC | · | – | – | – | – | – | ·
COCCNC(=O)c1cc(Sc2nnc(C)s2)nc2ccccc12 | · | 75 | – | · | · | · | –
CC(C)OCCCNC(=O)c1cc2c(=O)n(C)c3ccccc3c2n1C | – | – | – | – | – | – | ·
COC(=O)C1C(=O)C(C(=O)/C=C/c2ccccc2)C(=O)CC1(C)C (stereo unspecified) | · | 81 | – | – | – | – | –
S=c1[nH]ncn1NCc1ccc(Cl)cc1Cl | · | 87 | – | – | – | – | –
O=C(OCn1ncc(Br)c(Br)c1=O)c1ccc(F)cc1 | – | 113 | – | – | – | – | 136
C=C1C(=O)[C@@]23[C@H](O)C[C@@H]4C(C)(C)CC[C@H](O)[C@@]4(C)[C@@H]2CC[C@@H]1[C@H]3O | – | 121 | – | – | – | – | 78
Cc1ccc(NC(=O)c2ccccc2)cc1-n1cnnn1 | · | 75 | – | – | – | – | –
CCCn1c(C(C)NC(=O)c2ccccc2)nc2ccccc21 (stereo unspecified) | – | – | – | – | – | – | ·
Cc1cccc(C)c1NC(=O)COC(=O)c1c2c(nc3ccccc13)/C(=C\c1ccc3c(c1)OCO3)CCC2 | – | – | – | – | – | – | ·
O=C(Cn1nnc(-c2ccncc2)n1)Nc1ccc2c(c1)CCC2 | – | 81 | – | – | – | – | –
Cc1ccc(C2C(C#N)=C(N)Oc3n[nH]c(-c4cccs4)c32)cc1 (stereo unspecified) | – | – | – | – | – | – | ·
O=C(/C=C/c1ccc(Cl)cc1)Nc1nccs1 | · | 77 | – | – | – | – | –
Oc1ccc(/C=N/Nc2ccc(C(F)(F)F)cn2)cc1 | · | 83 | – | – | – | – | 63
Nc1ncnc2oc(-c3ccco3)c(-c3ccco3)c12 | – | 79 | – | – | – | – | –
CCOc1ccc(/C=N/Nc2ccccn2)cc1OC | · | 80 | – | – | – | – | –
COc1ccc(NC(=O)Nc2ccc(Cc3ccncc3)cc2)cc1OC | – | 82 | – | – | – | – | –
COc1ccc(N2CCN(C(=O)Nc3cccc(C(F)(F)F)c3)CC2)cc1 | – | – | – | – | – | – | ·
COCC(C)n1c(C)cc(C(=O)CSc2ncccn2)c1C (stereo unspecified) | · | – | – | – | – | – | ·
COc1ccc(-c2oc3ncnc(NCCCN4CCOCC4)c3c2-c2ccc(OC)cc2)cc1 | – | 77 | – | – | – | – | –
CC1CCCN(Cc2c(O)ccc3c(=O)c(-c4nc5ccccc5s4)c(N)oc23)C1 (stereo unspecified) | – | 78 | – | – | – | – | –
SMILES | sdo1 growth | zVAD death inh | TNF necrop inh | TNAP inh hi DEA | TNAP act hiacc | TNAP inh noacc | zVAD death conf
Cc1ccc(CSc2nnc(-c3ccco3)o2)cc1 | – | – | – | – | – | – | ·
O=C(NCc1ccc(Cl)cc1)C(=O)Nc1nccs1 | · | – | – | – | – | – | ·
O=C(Nc1nnc(-c2ccncc2)s1)Nc1ccccc1F | · | 78 | – | – | – | – | –
CCOC(=O)CN(C(=O)CSc1nnc2c(n1)[nH]c1ccc(F)cc12)c1ccccc1 | – | – | – | – | – | – | ·
O=C1CC(C(=O)NC2CCCCC2)C2(CCCCC2)O1 (stereo unspecified) | · | – | – | – | – | – | ·
COc1ccc2nc(NC(=O)CCNC(=O)c3ccccc3Cl)sc2c1 | · | 78 | – | – | – | – | –
C=C1C(=O)[C@@]23[C@H](O)C[C@@H]4C(C)(C)CC[C@H](O)[C@]4(C)[C@@H]2C[C@H](O)[C@@H]1[C@H]3O | – | – | – | – | – | – | ·
COc1cc(NC(=O)c2ccno2)cc(C(=O)Nc2cccc(C(F)(F)F)c2)c1 | · | – | – | · | · | · | ·
O=C(CC1(O)C(=O)Nc2ccc(Br)cc21)c1ccc2c(c1)OCO2 (stereo unspecified) | – | – | – | – | – | – | ·
COc1cc(/C=N/Nc2ncnc3sc4c(c23)CCC4)ccc1O | – | 82 | – | – | – | – | –
CCCCNC(=O)Nc1nc2ccc(CC)cc2s1 | · | 78 | – | – | – | – | –
CCS(=O)(=O)Nc1ccc(C2=NN(S(C)(=O)=O)C(c3cccs3)C2)cc1 (stereo unspecified) | · | – | – | – | – | – | ·
O=C(c1ccc(F)cc1)N1CCN(c2cc(N3CCCCC3)c(F)cc2[N+](=O)[O-])CC1 | – | – | – | – | – | – | ·
Fc1ccc(NC(=S)N2CCCC(c3ccccc3)=N2)cc1 | · | – | – | · | · | · | ·
N#CCSc1ccc(-c2nc3ccccc3[nH]2)cn1 | · | – | – | – | – | – | ·
O=C(COc1ccccc1)n1nc(-c2ccc(Cl)cc2)nc1NCc1ccco1 | – | 83 | – | – | – | – | –
COc1ccc(/C=N/Nc2ccccn2)c(OC)c1OC | · | 83 | – | – | – | – | –
C/C(=N/NC(=O)c1cc2ccccc2cc1O)C1C(=O)c2ccccc2C1=O | – | – | – | – | – | – | ·
O=[N+]([O-])c1ccc(Nc2ccc3ccccc3c2)nc1 | – | – | – | – | – | – | ·
COc1ccc(NC(=O)c2ccc(S(=O)(=O)C(F)F)cc2)c(OC)c1 | · | 77 | – | – | – | – | –
Cc1ccc(NC(=O)c2ccc(N3CCOCC3)c([N+](=O)[O-])c2)cc1S(=O)(=O)N1CCOCC1 | – | 77 | – | – | – | – | –
CN(C)c1cc[n+](CC(=O)c2ccc(-c3ccccc3)cc2)cc1 | · | – | – | – | – | – | ·
CC(=O)c1c(C)[nH]c(C(=O)OCc2c(F)cccc2Cl)c1C | · | – | – | – | – | – | ·
O=Cc1ccc2noc(-c3ccc(F)cc3)c2c1 | – | 82 | – | – | – | – | –
CCCCNC(=O)c1ccc2c(c1)ncn2C1CCCCC1 | – | 79 | – | – | – | – | –
SMILES | sdo1 growth | zVAD death inh | TNF necrop inh | TNAP inh hi DEA | TNAP act hiacc | TNAP inh noacc | zVAD death conf
C/C=C/C=C/C(=O)Nc1nccs1 | – | 86 | – | – | – | – | –
CCOC(=O)N1CCC2(CC1)NCCc1c2[nH]c2ccccc12 | · | – | – | · | · | · | ·
COc1ccc(Cl)cc1NC(=O)COc1cccc(-n2cnnn2)c1 | – | 81 | – | – | – | – | –
CN1CCN(CCCNC(=O)c2cc3c(=O)n(C)c4ccccc4c3s2)CC1 | – | 77 | – | – | – | – | –
COc1ccc(NC(=O)NC23CC4(C)CC(C)(CC(C)(C4)C2)C3)cc1 | – | 76 | – | – | – | – | –
O=C(Nc1ccc(-c2csc(Nc3cccc(C(F)(F)F)c3)n2)cc1)c1ccccc1 | · | 83 | – | · | · | · | –
